Screening results from PubChem BioAssay.
Rows were chosen to be rich in hits. Some 3.5% of all compounds tested hit in one or more screens of this group.
RGS4 pot – RGS4 potentiation or activation. HEK293 M3R/inducible RGS4, carbachol calcium flux Fluo4; active compounds read low. AID 463111. B-score at 10 µM. 310,000 compounds, 0.92% hits;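 active means B-score of the integrated calcium signal more than 4 SD below the library mean, with starting fluorescence not abnormally high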;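 further: negative B-score means reduced calcium response which marks RGS4 activation or potentiation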
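Material: Inducible-RGS4 HEK293 cells carrying M3 receptor; also added: carbachol at ECmax as muscarinic agonist stimulus; incubation: compound preincubation 20 min at room temperature before agonist; signal: Fluo4-AM (2 µM) calcium-flux fluorescence, kinetic read; measure: integrated calcium ratio converted to B score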
RGS4 block – human RGS4 inhibition; 310,000 compounds, 0.45% hits; AID 463165; B-score at 10 µM; HEK293 M3R/RGS4 inducible, Fluo-4 calcium flux; active compounds read high; triggered by carbachol at its EC20; P49798;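 active means B-score, a plate-corrected calcium signal, over three deviations above library mean, with baseline fluorescence within five deviations of library mean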;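 further: RGS4 expression induced by doxycycline in cells with stable M3 receptor; B-score is computed from the integrated fluorescence ratio over baseline after carbachol; higher B-score means a larger calcium signal and so more RGS4 inhibition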
Target sequence (P49798 whole entry, looked up): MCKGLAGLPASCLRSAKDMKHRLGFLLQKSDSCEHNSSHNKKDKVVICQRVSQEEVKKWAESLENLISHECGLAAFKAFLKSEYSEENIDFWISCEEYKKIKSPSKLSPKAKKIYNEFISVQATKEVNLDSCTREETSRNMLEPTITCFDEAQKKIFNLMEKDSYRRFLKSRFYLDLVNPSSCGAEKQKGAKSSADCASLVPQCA
MrgX1 PAM – allosterically activates human MrgX1 receptor signaling; Q96LB2; MrgX1-HEK293, Fluo-4 calcium flux, FDSS; active compounds read high; B-score at 10 µM; 310,000 compounds, 0.63% hits; AID 588675;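 active means plate-corrected calcium response at least 3 library SD above typical, normal starting fluorescence, not activating the receptor alone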;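 further: compound read alongside a low EC10 to EC30 dose of BAM8-22 agonist; peak minus trough fluorescence over baseline measured at the second addition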
Target sequence (Q96LB2 whole entry, looked up): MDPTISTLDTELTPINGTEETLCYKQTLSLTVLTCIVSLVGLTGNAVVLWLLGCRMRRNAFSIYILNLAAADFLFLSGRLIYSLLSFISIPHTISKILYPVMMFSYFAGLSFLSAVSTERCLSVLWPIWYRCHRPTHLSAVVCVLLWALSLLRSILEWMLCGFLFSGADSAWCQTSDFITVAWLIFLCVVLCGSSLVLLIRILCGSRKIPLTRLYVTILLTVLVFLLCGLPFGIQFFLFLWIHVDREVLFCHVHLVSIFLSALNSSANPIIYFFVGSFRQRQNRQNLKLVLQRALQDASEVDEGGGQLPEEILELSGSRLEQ
MrgX1 antagonist – antagonists of human MrgX1 receptor; 310,000 compounds, 1.3% hits; MRGX1-HEK293 calcium flux, Fluo-4, BAM8-22 antagonism; active compounds read low; B-score at 10 µM;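 active means calcium-response B-score plate-corrected more than 3 library SD below zero, starting fluorescence within 5 deviations, no agonist response on first addition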;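 further: peak minus trough fluorescence over baseline after final BAM8-22 challenge near maximal dose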
MrgX1 ag – human MrgX1 receptor agonism, primary screen; MrgX1-HEK293 cells, Fluo-4 calcium fluorescence, agonist mode; active compounds read high; B-score at 10 µM; 310,000 compounds, 0.44% hits;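 active means calcium response B-score plate-corrected fluorescence ratio at least 3 library SD, with starting fluorescence B-score inside 5 SD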
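Test system: HEK293 cells stably expressing human MrgX1 receptor; Input: fifteen thousand cells per well; Dosing: compound delivered in addition one of three; Schedule: overnight seeding, then 1 h dark dye loading; Technique: Fluo-4 NW calcium fluorescence; Measure: B-scored fluorescence response ratio; Controls: positive and negative controls per plate.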
RGS4 act valid – RGS4 activation, validation assay; shares compounds with RGS4 pot; HEK293 M3R/RGS4 inducible, carbachol calcium flux Fluo4; inhibition, % at 10 µM; 1,100 compounds, 89% hits; AID 602282;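 active means inhibition above 3 SD of the buffer control wells, cut at about 41% in these data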;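 further: signal is the integrated peak-minus-minimum Fluo4 fluorescence over baseline ratio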
RGS4 act ctr – activity in cells without induced RGS4 expression; HEK293 M3R non-induced RGS4, Fluo4 calcium flux; after carbachol challenge at its EC90; shares compounds with RGS4 pot; inhibition, % at 10 µM; 1,100 compounds, 82% hits; AID 602283;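 active means inhibition exceeding 3 SD of buffer-only control wells, cut at about 26% in these data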;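 further: percent drop in integrated peak-minus-baseline over baseline Fluo4 ratio after carbachol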
* hit, by the source's call; i = inactive; . = no result shown.

SMILES | RGS4 pot | RGS4 block | MrgX1 PAM | MrgX1 antagonist | MrgX1 ag | RGS4 act valid | RGS4 act ctr
CC(C)(C)c1ccccc1OCC(=O)Nc1ccccc1C(=O)NCc1cccnc1 | -11* | i | i | i | i | 88* | 59*
O=C(CSc1nc2ccccc2c(=O)n1-c1ccc(F)cc1F)Nc1ccc(N2CCOCC2)cc1 | i | i | i | i | i | . | .
N#CC1=C(N)Oc2cc(O)c(Cl)cc2C1c1ccccc1F (configuration not stated) | i | i | i | i | i | . | .
Clc1ccc(Cn2c(CN3CCCC3)nc3ccccc32)cc1 | i | i | i | i | i | . | .
CC(C)CC1CCCCC1OC(=O)C[N+]1(C)CCCCC1 (configuration not stated) | -11* | i | i | i | i | 92* | 87*
COc1ccc(NS(=O)(=O)c2cn(C)cn2)cc1 | i | i | i | i | i | . | .
Cn1c(SCc2c(Cl)cccc2Cl)nnc1-c1cccs1 | -12* | i | i | i | i | 74* | 84*
O=C(CN1CCN(CCOCCO)CC1)N1c2ccccc2Sc2ccc(Cl)cc21 | -9.1* | i | i | i | i | 88* | 64*
CC(C)c1ccc(OCc2ccc(C(=O)N3CCCC3)o2)cc1 | -12* | i | i | i | i | 83* | 84*
CCSc1nnc(NC(=O)C(NC(=O)c2ccc(Cl)cc2)C(C)C)s1 (configuration not stated) | -9.4* | i | i | i | i | 0 | 0
Cn1c(=O)c2c(nc(Sc3ncnn3CC(=O)NC3CCCCC3)n2C)n(C)c1=O | i | i | i | i | i | . | .
COc1ccccc1NC(C)C(=O)N/N=C/c1ccccc1OCc1cccc(Br)c1 (configuration not stated) | i | i | i | i | i | . | .
S=C(Nc1ccc(Cl)cc1)NC1CC2CCC(C1)N2Cc1ccccc1 (configuration not stated) | i | i | i | i | i | . | .
CN(C(=O)c1ccnn1C)C1CCCN(Cc2ccccc2F)C1 (configuration not stated) | i | i | i | i | i | . | .
CC(C)(C)c1cc(C(=O)NCc2cc(F)cc3c2OCOC3)n(Cc2ccccc2)n1 | -8.4* | i | i | i | i | 92* | 56*
COc1ccc(-c2cc(C(=O)N3CCN(c4ccccc4O)CC3)c3ccccc3n2)cc1OC | -7.7* | i | i | i | i | 92* | 82*
COC(=O)c1cc2ccsc2n1Cc1cc(=O)n2ccccc2n1 | -10* | i | i | i | i | 90* | 63*
CCOc1ccc(-n2c(C)nc(O)c2N=Nc2ccccc2)cc1 | i | i | i | i | i | . | .
Cn1c(SCc2ccccc2C#N)nc2ccccc2c1=O | i | i | i | i | i | . | .
CCOc1ccc(/C=C2\SC(=S)N(N3C(=O)C4CC4C3=O)C2=O)cc1 (configuration not stated) | i | i | i | i | i | . | .
CS(=O)(=O)N1CCC(C(=O)Nc2ccc(F)c(Cl)c2)CC1 | -8.4* | i | i | i | i | 0 | 0
CN(CC(=O)Nc1ccccc1Sc1ccccc1)C1CCCCC1 | -8.2* | i | i | i | i | 94* | 89*
Cn1c2ccccc2c2nnc(SCC(=O)Nc3cccc(O)c3)nc21 | i | i | i | i | i | . | .
COC(=O)NC(=S)Nc1ccc(Oc2ccc(Cl)cc2Cl)c(Cl)c1 | -7.8* | i | i | i | i | 92* | 70*
CCN(CC)c1ccc(-c2nc3cnccn3c2NC2CCCC2)cc1 | -7.9* | i | i | i | i | 54* | 0
SMILES | RGS4 pot | RGS4 block | MrgX1 PAM | MrgX1 antagonist | MrgX1 ag | RGS4 act valid | RGS4 act ctr
CC(C)(C)S(=O)(=O)c1ccsc1C(=O)O | -16* | i | i | i | i | 0 | 0
Cc1sc2ncn(CC(=O)NCCCC(=O)N3CCN(Cc4ccc5c(c4)OCO5)CC3)c(=O)c2c1C | i | i | i | i | i | . | .
CCc1ccc2c(c1)Sc1ccccc1CC2N1CCN(C)CC1 (configuration not stated) | -8.9* | i | i | i | i | 92* | 90*
CCOC(=O)c1cnc(Nc2nc3ccccc3o2)nc1C | i | i | i | i | i | . | .
CCn1c(=NC(=O)c2cccc(N3C(=O)CCC3=O)c2)sc2c(C)ccc(OC)c21 | -8.6* | i | i | i | i | 68* | 30*
COc1ccc2c(C(=O)CCl)c[nH]c2c1 | i | i | i | i | i | . | .
O=C(CCCNC(=O)c1ccc(Cl)cc1)Nc1ccccc1C(F)(F)F | i | i | i | i | i | . | .
O=C1Cc2ccccc2Sc2cc(OCCCN3CCCCC3)ccc21 | i | i | i | i | i | . | .
CCOc1cc(C)c(C(C)C)cc1S(=O)(=O)N1CCOCC1 | i | i | i | i | i | . | .
CC(C)c1nc(N2CCN(C(=O)c3ccccc3)CC2)c(C#N)c2c1COC(C)(C)C2 | -8.8* | i | i | i | i | 45* | 84*
CCOC(=O)C1CCN(c2c(C(=O)c3ccccc3)cnc3ccc(CC)cc23)CC1 | -7.7* | i | i | i | i | 90* | 43*
COc1ccc(NC(=O)C2(c3ccccc3)CCCC2)cc1 | i | i | i | i | i | . | .
COCC1CCN(C(=O)C2CCC(=O)N(CCc3cccc(F)c3)C2)CC1 (configuration not stated) | i | i | i | i | i | . | .
COc1ccc(Cl)cc1NC(=O)CN(C)C(=O)c1ccc(N2CCCCC2)c([N+](=O)[O-])c1 | i | i | i | i | i | . | .
CC(C)(C)N(Cc1ccccc1)C(=O)c1cc2ccccc2o1 | -7.6* | i | i | i | i | 91* | 93*
COc1cccc(NC(=O)CN(C)C(=O)c2cc(-c3ccc(F)cc3)nc3ccccc23)c1 | -7.6* | i | i | i | i | 86* | 64*
Cn1c(=O)c2c(ncn2CCOc2ccc(F)cc2)n(C)c1=O | -8.9* | i | i | i | i | 0 | 0
COc1ccc(/C=C2\CCC/C(=C\C=N\N(C)C)C2=O)cc1 | i | i | i | i | i | . | .
Cc1nc2ccc(NC(=O)c3cccc(S(=O)(=O)N(C)c4ccccc4)c3)cc2s1 | -8.9* | i | i | i | i | 88* | 69*
CC(C)CC(c1nnnn1Cc1cccs1)N1CCN(c2nc3ccccc3s2)CC1 (configuration not stated) | -12* | i | i | i | i | 92* | 71*
O=C(CC1SC(N2CCOCC2)=NC1=O)Nc1cc([N+](=O)[O-])ccc1Cl (configuration not stated) | i | i | i | i | i | . | .
